Measured values as given in ChEMBL document CHEMBL1131035, “Tripeptide aldehyde inhibitors of human rhinovirus 3C protease: design, synthesis, biological evaluation, and cocrystal structure solution of P1 glutamine isosteric replacements” (J Med Chem, 1998).
Starred links: 1 amine or outer side, 2 acyl side, 3 side chain; linkers in the order of their positions; H or OH if unused. Non-standard residues stand in square brackets, D forms with d. Residues, ends and D or L forms follow the SMILES beside them. Groups on a side chain read outwards from the residue. *: point of attachment. Cbz = O=C(OCc1ccccc1)*; Dap = NC[C@H](N)C(=O)O; Boc = CC(C)(C)OC(=O)*; CO = O=C([*:1])[*:2]; Propionyl = CCC(=O)*; Bz = O=C(c1ccccc1)*

System: Human rhinovirus sp.
Assay: Effective concentration in HRV-14 infected H1- HeLa cells by protection assay.
Assay type: functional, organism-based
Settings: not given
How it was run: (§1)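 Cell protection assay in H1-HeLa cells infected with the named HRV serotype, using virus stocks propagated in H1-HeLa cells. Values reported are the 50% effective concentration (EC50), the 50% toxic concentration (TC50) and the therapeutic index (TI).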

Structure (SMILES) | EC50 [nM]
CC(C)C[C@H](NC(=O)OCc1ccccc1)C(=O)N[C@@H](Cc1ccccc1)C(=O)N[C@H](C=O)CNC(=O)N(C)C (Cbz-Leu-Phe-[Dap]([CO-NMe2])-aldehyde) | 2100
CC(C)C[C@H](NC(=O)OCc1ccccc1)C(=O)N[C@@H](Cc1ccccc1)C(=O)N[C@H](C=O)CCC(N)=O (Cbz-Leu-Phe-Gln-aldehyde) | 66000
CC(C)C[C@H](NC(=O)OCc1ccccc1)C(=O)N[C@@H](Cc1ccccc1)C(=O)N[C@H](C=O)CCC(=O)N(C)C (Cbz-Leu-Phe-Glu(NMe2)-aldehyde) | 1300
CC(=O)N(C)C[C@@H](C=O)NC(=O)[C@H](Cc1ccccc1)NC(=O)[C@H](CC(C)C)NC(=O)OCc1ccccc1 | 5200
CC(C)C[C@H](NC(=O)OCc1ccccc1)C(=O)N[C@@H](Cc1ccccc1)C(=O)N[C@H](C=O)CNC(=O)OC(C)(C)C (Cbz-Leu-Phe-[Dap](Boc)-aldehyde) | 2000
CC(C)C[C@H](NC(=O)OCc1ccccc1)C(=O)N[C@@H](Cc1ccccc1)C(=O)N[C@H](C=O)CNC(=O)c1ccccc1 (Cbz-Leu-Phe-[Dap](Bz)-aldehyde) | 1000
CCC(=O)NC[C@@H](C=O)NC(=O)[C@H](Cc1ccccc1)NC(=O)[C@H](CC(C)C)NC(=O)OCc1ccccc1 (Cbz-Leu-Phe-[Dap](Propionyl)-aldehyde) | 1300
CC(=O)NC[C@@H](C=O)NC(=O)[C@H](Cc1ccccc1)NC(=O)[C@H](CC(C)C)NC(=O)OCc1ccccc1 (Cbz-Leu-Phe-[Dap](Ac)-aldehyde) | 2400
CC(C)C[C@H](NC(=O)OCc1ccccc1)C(=O)N[C@@H](Cc1ccccc1)C(=O)N[C@H](C=O)CCC#N | 8000

System: HeLa
Assay: Effective concentration was measured on HRV-16 infected H1- HeLa cells by protection assay.
Assay type: functional, cell-based
Settings: Homo sapiens
How it was run: as §1

Structure (SMILES) | EC50 [nM]
CC(=O)NC[C@@H](C=O)NC(=O)[C@H](Cc1ccccc1)NC(=O)[C@H](CC(C)C)NC(=O)OCc1ccccc1 (Cbz-Leu-Phe-[Dap](Ac)-aldehyde) | 2100

System: HeLa
Assay: Effective concentration was measured on HRV-2 infected H1- HeLa cells by protection assay.
Assay type: functional, cell-based
Settings: Homo sapiens
How it was run: as §1

Structure (SMILES) | EC50 [nM]
CC(=O)NC[C@@H](C=O)NC(=O)[C@H](Cc1ccccc1)NC(=O)[C@H](CC(C)C)NC(=O)OCc1ccccc1 (Cbz-Leu-Phe-[Dap](Ac)-aldehyde) | 3100

System: HeLa
Assay: Effective concentration was measured on HRV-89 infected H1- HeLa cells by protection assay.
Assay type: functional, cell-based
Settings: Homo sapiens
How it was run: as §1

Structure (SMILES) | EC50 [nM]
CC(=O)NC[C@@H](C=O)NC(=O)[C@H](Cc1ccccc1)NC(=O)[C@H](CC(C)C)NC(=O)OCc1ccccc1 (Cbz-Leu-Phe-[Dap](Ac)-aldehyde) | 2200

Target: T1, Human rhinovirus A protease (Human rhinovirus sp., UniProt Q4U254)
T1 sequence (Q4U254 whole entry): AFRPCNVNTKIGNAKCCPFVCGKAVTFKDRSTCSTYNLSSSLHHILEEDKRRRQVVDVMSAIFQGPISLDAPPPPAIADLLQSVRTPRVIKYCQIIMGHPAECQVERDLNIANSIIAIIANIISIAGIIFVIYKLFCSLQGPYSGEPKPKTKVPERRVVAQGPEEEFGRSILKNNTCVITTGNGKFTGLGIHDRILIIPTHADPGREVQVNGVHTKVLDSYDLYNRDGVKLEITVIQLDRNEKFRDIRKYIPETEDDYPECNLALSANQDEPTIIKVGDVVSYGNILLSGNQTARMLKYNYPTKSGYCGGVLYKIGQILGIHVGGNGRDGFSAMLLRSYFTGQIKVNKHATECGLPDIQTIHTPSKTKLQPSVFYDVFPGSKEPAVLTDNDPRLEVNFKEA
Assay: Binding affinity against HRV-14 3C protease.
Settings: not given
How it was run: (§2)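 Recombinant 3C protease of the named HRV serotype, expressed and purified. Ki was determined by a continuous fluorescence resonance energy transfer cleavage assay, with 5 mM dithiothreitol included in the assay. Reported standard deviation ±10%.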

Structure (SMILES) | Ki [nM]
CC(C)C[C@H](NC(=O)OCc1ccccc1)C(=O)N[C@@H](Cc1ccccc1)C(=O)N[C@H](C=O)CNC(=O)N(C)C (Cbz-Leu-Phe-[Dap]([CO-NMe2])-aldehyde) | 10
CC(C)C[C@H](NC(=O)OCc1ccccc1)C(=O)N[C@@H](Cc1ccccc1)C(=O)N[C@H](C=O)CCC(N)=O (Cbz-Leu-Phe-Gln-aldehyde) | 3600
CC(C)C[C@H](NC(=O)OCc1ccccc1)C(=O)N[C@@H](Cc1ccccc1)C(=O)N[C@H](C=O)CCC(=O)N(C)C (Cbz-Leu-Phe-Glu(NMe2)-aldehyde) | 5
CC(=O)N(C)C[C@@H](C=O)NC(=O)[C@H](Cc1ccccc1)NC(=O)[C@H](CC(C)C)NC(=O)OCc1ccccc1 | 469
CC(C)C[C@H](NC(=O)OCc1ccccc1)C(=O)N[C@@H](Cc1ccccc1)C(=O)N[C@H](C=O)CNC(=O)OC(C)(C)C (Cbz-Leu-Phe-[Dap](Boc)-aldehyde) | 66
CC(C)C[C@H](NC(=O)OCc1ccccc1)C(=O)N[C@@H](Cc1ccccc1)C(=O)N[C@H](C=O)CNC(=O)c1ccccc1 (Cbz-Leu-Phe-[Dap](Bz)-aldehyde) | 12
CCC(=O)NC[C@@H](C=O)NC(=O)[C@H](Cc1ccccc1)NC(=O)[C@H](CC(C)C)NC(=O)OCc1ccccc1 (Cbz-Leu-Phe-[Dap](Propionyl)-aldehyde) | 7
CC(=O)NC[C@@H](C=O)NC(=O)[C@H](Cc1ccccc1)NC(=O)[C@H](CC(C)C)NC(=O)OCc1ccccc1 (Cbz-Leu-Phe-[Dap](Ac)-aldehyde) | 6
CC(C)C[C@H](NC(=O)OCc1ccccc1)C(=O)N[C@@H](Cc1ccccc1)C(=O)N[C@H](C=O)CCC#N | 190

Target: T1, Human rhinovirus A protease
Assay: Binding affinity was measured against HRV-16 3C protease
Settings: not given
How it was run: as §2

Structure (SMILES) | Ki [nM]
CC(=O)NC[C@@H](C=O)NC(=O)[C@H](Cc1ccccc1)NC(=O)[C@H](CC(C)C)NC(=O)OCc1ccccc1 (Cbz-Leu-Phe-[Dap](Ac)-aldehyde) | 69

Target: T1, Human rhinovirus A protease
Assay: Binding affinity was measured against HRV-2 3C protease
Settings: not given
How it was run: as §2

Structure (SMILES) | Ki [nM]
CC(=O)NC[C@@H](C=O)NC(=O)[C@H](Cc1ccccc1)NC(=O)[C@H](CC(C)C)NC(=O)OCc1ccccc1 (Cbz-Leu-Phe-[Dap](Ac)-aldehyde) | 160

Target: T1, Human rhinovirus A protease
Assay: Binding affinity was measured against HRV-89 3C protease
Settings: not given
How it was run: as §2

Structure (SMILES) | Ki [nM]
CC(=O)NC[C@@H](C=O)NC(=O)[C@H](Cc1ccccc1)NC(=O)[C@H](CC(C)C)NC(=O)OCc1ccccc1 (Cbz-Leu-Phe-[Dap](Ac)-aldehyde) | 36

System: not listed separately
Assay: Toxic concentration on HRV-14 infected H1- HeLa cells by protection assay.
Assay type: toxicity, cell-based
Settings: human, H1-HeLa cells infected with HRV-14; read-out: TC50 (the source's name)
How it was run: as §1

Structure (SMILES) | CC50 [nM]
CC(C)C[C@H](NC(=O)OCc1ccccc1)C(=O)N[C@@H](Cc1ccccc1)C(=O)N[C@H](C=O)CNC(=O)N(C)C (Cbz-Leu-Phe-[Dap]([CO-NMe2])-aldehyde) | 99000
CC(C)C[C@H](NC(=O)OCc1ccccc1)C(=O)N[C@@H](Cc1ccccc1)C(=O)N[C@H](C=O)CCC(N)=O (Cbz-Leu-Phe-Gln-aldehyde) | 398000
CC(C)C[C@H](NC(=O)OCc1ccccc1)C(=O)N[C@@H](Cc1ccccc1)C(=O)N[C@H](C=O)CCC(=O)N(C)C (Cbz-Leu-Phe-Glu(NMe2)-aldehyde) | 63000
CC(=O)N(C)C[C@@H](C=O)NC(=O)[C@H](Cc1ccccc1)NC(=O)[C@H](CC(C)C)NC(=O)OCc1ccccc1 | 100000
CC(C)C[C@H](NC(=O)OCc1ccccc1)C(=O)N[C@@H](Cc1ccccc1)C(=O)N[C@H](C=O)CNC(=O)OC(C)(C)C (Cbz-Leu-Phe-[Dap](Boc)-aldehyde) | 56200
CC(C)C[C@H](NC(=O)OCc1ccccc1)C(=O)N[C@@H](Cc1ccccc1)C(=O)N[C@H](C=O)CNC(=O)c1ccccc1 (Cbz-Leu-Phe-[Dap](Bz)-aldehyde) | 51200
CCC(=O)NC[C@@H](C=O)NC(=O)[C@H](Cc1ccccc1)NC(=O)[C@H](CC(C)C)NC(=O)OCc1ccccc1 (Cbz-Leu-Phe-[Dap](Propionyl)-aldehyde) | > 100000
CC(=O)NC[C@@H](C=O)NC(=O)[C@H](Cc1ccccc1)NC(=O)[C@H](CC(C)C)NC(=O)OCc1ccccc1 (Cbz-Leu-Phe-[Dap](Ac)-aldehyde) | 316000
CC(C)C[C@H](NC(=O)OCc1ccccc1)C(=O)N[C@@H](Cc1ccccc1)C(=O)N[C@H](C=O)CCC#N | 31000

System: not listed separately
Assay: Toxic concentration was measured on HRV-16 infected H1- HeLa cells by protection assay.
Assay type: ADME, cell-based
Settings: human, H1-HeLa cells infected with HRV-16; read-out: TC50 (the source's name)
How it was run: as §1

Structure (SMILES) | CC50 [nM]
CC(=O)NC[C@@H](C=O)NC(=O)[C@H](Cc1ccccc1)NC(=O)[C@H](CC(C)C)NC(=O)OCc1ccccc1 (Cbz-Leu-Phe-[Dap](Ac)-aldehyde) | > 100000

System: not listed separately
Assay: Therapeutic Index against HRV-14 virus infection
Assay type: organism-based
Settings: rhinovirus b14, H1-HeLa cells; read-out: TI
How it was run: as §1

Structure (SMILES) | selectivity ratio
CC(C)C[C@H](NC(=O)OCc1ccccc1)C(=O)N[C@@H](Cc1ccccc1)C(=O)N[C@H](C=O)CNC(=O)N(C)C (Cbz-Leu-Phe-[Dap]([CO-NMe2])-aldehyde) | 47
CC(C)C[C@H](NC(=O)OCc1ccccc1)C(=O)N[C@@H](Cc1ccccc1)C(=O)N[C@H](C=O)CCC(N)=O (Cbz-Leu-Phe-Gln-aldehyde) | 6
CC(C)C[C@H](NC(=O)OCc1ccccc1)C(=O)N[C@@H](Cc1ccccc1)C(=O)N[C@H](C=O)CCC(=O)N(C)C (Cbz-Leu-Phe-Glu(NMe2)-aldehyde) | 48
CC(=O)N(C)C[C@@H](C=O)NC(=O)[C@H](Cc1ccccc1)NC(=O)[C@H](CC(C)C)NC(=O)OCc1ccccc1 | 19
CC(C)C[C@H](NC(=O)OCc1ccccc1)C(=O)N[C@@H](Cc1ccccc1)C(=O)N[C@H](C=O)CNC(=O)OC(C)(C)C (Cbz-Leu-Phe-[Dap](Boc)-aldehyde) | 28
CC(C)C[C@H](NC(=O)OCc1ccccc1)C(=O)N[C@@H](Cc1ccccc1)C(=O)N[C@H](C=O)CNC(=O)c1ccccc1 (Cbz-Leu-Phe-[Dap](Bz)-aldehyde) | 51
CCC(=O)NC[C@@H](C=O)NC(=O)[C@H](Cc1ccccc1)NC(=O)[C@H](CC(C)C)NC(=O)OCc1ccccc1 (Cbz-Leu-Phe-[Dap](Propionyl)-aldehyde) | > 77
CC(=O)NC[C@@H](C=O)NC(=O)[C@H](Cc1ccccc1)NC(=O)[C@H](CC(C)C)NC(=O)OCc1ccccc1 (Cbz-Leu-Phe-[Dap](Ac)-aldehyde) | 132
CC(C)C[C@H](NC(=O)OCc1ccccc1)C(=O)N[C@@H](Cc1ccccc1)C(=O)N[C@H](C=O)CCC#N | 4

System: not listed separately
Assay: Toxic concentration was measured on HRV-2 infected H1- HeLa cells by protection assay.
Assay type: ADME, cell-based
Settings: human, H1-HeLa cells infected with HRV-2; read-out: TC50 (the source's name)
How it was run: as §1

Structure (SMILES) | CC50 [nM]
CC(=O)NC[C@@H](C=O)NC(=O)[C@H](Cc1ccccc1)NC(=O)[C@H](CC(C)C)NC(=O)OCc1ccccc1 (Cbz-Leu-Phe-[Dap](Ac)-aldehyde) | > 100000

System: not listed separately
Assay: Toxic concentration was measured on HRV-89 infected H1- HeLa cells by protection assay.
Assay type: ADME, cell-based
Settings: human, H1-HeLa cells infected with HRV-89; read-out: TC50 (the source's name)
How it was run: as §1

Structure (SMILES) | CC50 [nM]
CC(=O)NC[C@@H](C=O)NC(=O)[C@H](Cc1ccccc1)NC(=O)[C@H](CC(C)C)NC(=O)OCc1ccccc1 (Cbz-Leu-Phe-[Dap](Ac)-aldehyde) | > 100000
